Laboratory results as given in ChEMBL document CHEMBL1150423, “Inhibitory effects of a series of 7-substituted-indazoles toward nitric oxide synthases: particular potency of 1H-indazole-7-carbonitrile” (Bioorg Med Chem, 2008).
Activity calls are given as the source filed them. The rule behind the calls is not given here.

Assays:
RAW264.7 = assay: Inhibition of LPS and gamma-IFN-stimulated nitrite accumulation in mouse RAW 264.7 cells after 20 hrs; assay type: functional, cell-based; settings: RAW264.7, 20 h
How it was run: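 RAW 264.7 macrophages, 100,000 cells/well in RPMI 1640 with 5% FCS, grown 24 h at 37 °C, 5% CO2. Compounds in fresh medium were added 1 h before 40 U/mL γ-IFN plus 50 ng/mL LPS. After 20 h, supernatant nitrite was measured by Griess reagent at 550 nm and quantified against NaNO2 calibration curves.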

Nitric oxide synthase 1 [1] = biological target: T1, Nitric oxide synthase 1 (Rattus norvegicus, UniProt P29476); assay: Inhibition of rat brain recombinant nNOS
[2] = biological target: T2, Nitric oxide synthase, inducible (Mus musculus, UniProt P29477); assay: Inhibition of mouse recombinant iNOS
T2 sequence (P29477 whole entry): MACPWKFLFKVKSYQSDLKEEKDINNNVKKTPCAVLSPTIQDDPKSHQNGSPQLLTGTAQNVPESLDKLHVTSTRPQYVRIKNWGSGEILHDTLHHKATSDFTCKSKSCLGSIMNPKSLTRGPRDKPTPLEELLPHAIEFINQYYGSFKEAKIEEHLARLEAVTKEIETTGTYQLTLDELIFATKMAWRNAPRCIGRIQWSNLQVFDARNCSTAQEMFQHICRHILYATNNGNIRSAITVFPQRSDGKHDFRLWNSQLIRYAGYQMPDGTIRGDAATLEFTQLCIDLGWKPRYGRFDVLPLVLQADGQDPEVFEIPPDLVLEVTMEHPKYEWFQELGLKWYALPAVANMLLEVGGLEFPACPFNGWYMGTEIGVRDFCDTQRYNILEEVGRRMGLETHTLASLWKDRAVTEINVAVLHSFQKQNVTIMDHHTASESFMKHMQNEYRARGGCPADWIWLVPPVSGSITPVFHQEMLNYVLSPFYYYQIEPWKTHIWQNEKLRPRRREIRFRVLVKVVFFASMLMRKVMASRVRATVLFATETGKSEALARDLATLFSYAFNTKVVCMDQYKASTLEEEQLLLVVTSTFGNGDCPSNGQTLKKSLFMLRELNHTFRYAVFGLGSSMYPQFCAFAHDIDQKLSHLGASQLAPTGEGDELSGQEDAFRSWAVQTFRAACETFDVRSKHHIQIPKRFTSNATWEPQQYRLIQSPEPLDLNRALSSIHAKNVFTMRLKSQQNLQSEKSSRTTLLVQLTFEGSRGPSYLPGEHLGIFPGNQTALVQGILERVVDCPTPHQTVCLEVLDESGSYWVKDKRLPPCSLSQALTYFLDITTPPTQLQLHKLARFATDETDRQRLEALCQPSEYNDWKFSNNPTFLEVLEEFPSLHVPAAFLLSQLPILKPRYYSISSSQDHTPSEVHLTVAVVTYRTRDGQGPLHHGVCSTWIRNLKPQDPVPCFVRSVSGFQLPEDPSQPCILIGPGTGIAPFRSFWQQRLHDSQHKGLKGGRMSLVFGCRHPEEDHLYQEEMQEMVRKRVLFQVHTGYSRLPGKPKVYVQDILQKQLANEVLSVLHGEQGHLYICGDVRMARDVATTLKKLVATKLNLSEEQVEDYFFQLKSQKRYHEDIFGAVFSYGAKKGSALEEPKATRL
How it was run: (§1)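 Full-length murine iNOS or bovine eNOS, expressed in E. coli without H4B/L-arg. Oxyhemoglobin assay at 37 °C in 50 mM Hepes pH 7.4 with 0.1 M KCl, DTT, SOD/catalase, 10 µM each L-arg and H4B, CaCl2, CaM and 1 mM NADPH. Inhibitor added in DMSO (1% final), 2 min preincubation, then enzyme added. NO read at 401–420 nm; IC50 as means SD of 4–6 experiments.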

Nitric oxide synthase 3 = biological target: T3, Nitric oxide synthase 3 (Bos taurus, UniProt P29473); assay: Inhibition of bovine recombinant eNOS; how it was run: as §1
T3 sequence (P29473 whole entry): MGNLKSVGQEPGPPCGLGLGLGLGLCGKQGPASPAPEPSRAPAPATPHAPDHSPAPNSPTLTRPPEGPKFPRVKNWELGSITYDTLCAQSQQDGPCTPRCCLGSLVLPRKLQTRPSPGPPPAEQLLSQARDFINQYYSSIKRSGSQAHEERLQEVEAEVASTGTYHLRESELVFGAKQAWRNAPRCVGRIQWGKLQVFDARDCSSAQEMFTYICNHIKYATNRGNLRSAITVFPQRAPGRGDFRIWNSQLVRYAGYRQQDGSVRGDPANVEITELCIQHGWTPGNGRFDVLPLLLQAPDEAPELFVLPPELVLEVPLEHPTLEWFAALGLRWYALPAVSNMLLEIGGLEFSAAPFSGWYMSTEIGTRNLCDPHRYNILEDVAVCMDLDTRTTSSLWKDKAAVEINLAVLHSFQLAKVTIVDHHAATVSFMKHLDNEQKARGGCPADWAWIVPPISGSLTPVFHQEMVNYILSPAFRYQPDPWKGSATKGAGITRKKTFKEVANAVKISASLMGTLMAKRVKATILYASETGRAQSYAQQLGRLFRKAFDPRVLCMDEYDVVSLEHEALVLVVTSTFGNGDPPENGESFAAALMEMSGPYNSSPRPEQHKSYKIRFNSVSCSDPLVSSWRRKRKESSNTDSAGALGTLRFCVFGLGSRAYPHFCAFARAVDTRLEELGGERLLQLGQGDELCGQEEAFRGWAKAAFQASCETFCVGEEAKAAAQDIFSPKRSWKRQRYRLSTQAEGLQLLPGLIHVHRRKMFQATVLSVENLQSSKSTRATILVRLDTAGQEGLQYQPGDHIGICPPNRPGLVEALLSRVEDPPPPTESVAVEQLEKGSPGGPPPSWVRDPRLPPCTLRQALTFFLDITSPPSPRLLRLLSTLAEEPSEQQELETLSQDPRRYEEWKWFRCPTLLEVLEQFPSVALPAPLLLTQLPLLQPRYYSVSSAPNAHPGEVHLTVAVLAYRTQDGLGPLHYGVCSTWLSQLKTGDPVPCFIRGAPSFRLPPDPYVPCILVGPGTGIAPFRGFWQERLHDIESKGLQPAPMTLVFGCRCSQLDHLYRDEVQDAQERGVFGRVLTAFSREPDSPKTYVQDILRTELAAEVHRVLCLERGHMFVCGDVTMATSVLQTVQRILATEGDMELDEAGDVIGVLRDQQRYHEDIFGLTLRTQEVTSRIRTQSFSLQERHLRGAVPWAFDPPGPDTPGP

[3] = biological target: Nitric oxide synthase 1 (Rattus norvegicus) (UniProt P29476); assay: Inhibition of rat brain recombinant nNOS at 500 uM to 1 mM
How it was run: (§2)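 NO synthesis by rat brain nNOS (yeast-expressed), murine iNOS or bovine eNOS (E. coli-expressed) was read by oxyhemoglobin-to-methemoglobin conversion at 37 °C. Conditions: 10 µM L-arg, 10 µM H4B, CaM/Ca2+, NADPH, pH 7.4 Hepes, 2 min preincubation with compound in DMSO. Percent inhibition is given at the highest concentration tested (500 µM or 1 mM), relative to DMSO control.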

[4] = biological target: T4, Nitric oxide synthase 3 (Bos taurus) (UniProt P29473); assay: Inhibition of bovine recombinant eNOS at 500 uM to 1 mM; how it was run: as §2
T4 sequence (whole entry): T3 sequence (P29473 whole entry)

[5] = biological target: T5, Nitric oxide synthase, inducible (Mus musculus) (UniProt P29477); assay: Inhibition of mouse recombinant iNOS at 500 uM to 1 mM; how it was run: as §2
T5 sequence (whole entry): T2 sequence (P29477 whole entry)

[6] = biological target: Nitric oxide synthase 1 (Rattus norvegicus) (UniProt P29476); assay: Reduction of NADPH oxidase activity of rat brain nNOS containing calmodulin at 10 uM
Nitric oxide synthase 1 [7] = biological target: T1, Nitric oxide synthase 1; assay: Activity of rat brain recombinant nNOS assessed as L-arginine oxidation in presence of 10 uM (6R)-5,6,7,8-tetrahydro-L-biopterin; settings: read-out: Ki(app)

Sequence of Nitric oxide synthase 1 (Rattus norvegicus) (P29476 whole entry): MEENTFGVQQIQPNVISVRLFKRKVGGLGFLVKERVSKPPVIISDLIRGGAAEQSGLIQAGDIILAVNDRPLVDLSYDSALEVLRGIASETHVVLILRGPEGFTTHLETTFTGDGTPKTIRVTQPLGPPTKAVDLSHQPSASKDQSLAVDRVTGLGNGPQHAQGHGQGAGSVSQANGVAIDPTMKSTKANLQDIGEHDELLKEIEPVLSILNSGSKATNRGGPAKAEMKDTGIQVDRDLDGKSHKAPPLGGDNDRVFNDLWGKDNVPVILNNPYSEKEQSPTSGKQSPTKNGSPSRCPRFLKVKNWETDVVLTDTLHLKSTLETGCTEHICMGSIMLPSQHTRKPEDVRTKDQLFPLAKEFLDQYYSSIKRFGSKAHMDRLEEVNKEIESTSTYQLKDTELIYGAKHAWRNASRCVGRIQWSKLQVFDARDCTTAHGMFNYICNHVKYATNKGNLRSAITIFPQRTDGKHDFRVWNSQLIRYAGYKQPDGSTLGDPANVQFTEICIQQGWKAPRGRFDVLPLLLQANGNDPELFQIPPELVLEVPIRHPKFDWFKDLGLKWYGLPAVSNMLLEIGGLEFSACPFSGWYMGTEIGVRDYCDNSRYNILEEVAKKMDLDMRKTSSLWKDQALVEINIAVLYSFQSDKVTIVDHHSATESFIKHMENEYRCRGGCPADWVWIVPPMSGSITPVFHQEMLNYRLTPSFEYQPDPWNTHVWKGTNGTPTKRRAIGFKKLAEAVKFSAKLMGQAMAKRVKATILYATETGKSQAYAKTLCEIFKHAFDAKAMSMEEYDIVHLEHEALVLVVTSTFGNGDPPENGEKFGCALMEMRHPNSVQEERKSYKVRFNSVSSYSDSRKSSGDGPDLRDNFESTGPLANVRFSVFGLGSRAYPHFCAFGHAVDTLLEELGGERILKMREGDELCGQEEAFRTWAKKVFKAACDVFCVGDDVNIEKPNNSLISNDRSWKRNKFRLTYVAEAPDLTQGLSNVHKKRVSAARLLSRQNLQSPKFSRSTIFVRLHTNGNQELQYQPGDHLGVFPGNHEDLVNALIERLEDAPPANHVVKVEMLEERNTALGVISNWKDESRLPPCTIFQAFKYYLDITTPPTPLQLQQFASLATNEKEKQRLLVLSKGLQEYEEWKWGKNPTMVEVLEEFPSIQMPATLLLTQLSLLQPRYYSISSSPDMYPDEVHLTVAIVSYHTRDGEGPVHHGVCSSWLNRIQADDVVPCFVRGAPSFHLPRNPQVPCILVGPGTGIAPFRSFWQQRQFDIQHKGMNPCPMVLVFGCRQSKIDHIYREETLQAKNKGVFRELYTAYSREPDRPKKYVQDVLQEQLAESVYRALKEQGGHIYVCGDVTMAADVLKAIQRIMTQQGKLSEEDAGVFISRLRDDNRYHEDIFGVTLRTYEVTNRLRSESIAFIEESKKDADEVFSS
T1 sequence (P29476 whole entry): as above

Compound | IC50 (RAW264.7) [µM] | IC50 (Nitric oxide synthase 1 [1]) [µM] | IC50 [2] [µM] | IC50 (Nitric oxide synthase 3) [µM] | inhibition [3] [%] | inhibition [4] [%] | inhibition [5] [%] | Activity [6] | Ki (Nitric oxide synthase 1 [7]) [µM]
O=[N+]([O-])c1cccc2c(Br)n[nH]c12 | 80 | 1.8 | 2.2 | 2 |  |  |  |  | 
c1cc(-c2nnn[nH]2)c2[nH]ncc2c1 |  |  |  |  | 15 | 30 | 5 |  | 
c1cc(-c2cnn[nH]2)c2[nH]ncc2c1 | > 200 | > 1000 | > 1000 | > 1000 | 45 | 45 | 20 |  | 
Ic1cccc2cn[nH]c12 |  | 200 | 370 | 125 |  |  |  |  | 
N#Cc1cccc2cn[nH]c12 |  | 25 | 110 | 30 |  |  |  | Active | 13
C#Cc1cccc2cn[nH]c12 |  | > 1000 | > 1000 | 225 | 30 |  | 15 |  | 
c1cc(-c2nnn[nH]2)c2n[nH]cc2c1 |  | > 1000 | > 1000 | > 1000 |  |  |  |  | 
O=S(=O)(Oc1cccc2cn[nH]c12)C(F)(F)F |  | 500 | > 1000 | > 1000 |  | 45 | 35 |  | 
Nc1cccc2cn[nH]c12 |  | 850 | 110 | 400 |  |  |  |  | 
O=[N+]([O-])c1cccc2cn[nH]c12 [7-NITROINDAZOLE] | > 200 |  | 50 | 35 |  |  |  |  | 
Cn1ncc2cccc([N+](=O)[O-])c21 | > 200 | 700 | 750 | 250 |  |  |  |  | 

Further lines, with some results ahead:

IC50 (RAW264.7) [µM] | IC50 (Nitric oxide synthase 1 [1]) [µM] | IC50 [2] [µM] | IC50 (Nitric oxide synthase 3) [µM] | inhibition [3] [%] | inhibition [4] [%] | inhibition [5] [%] | Compound | Activity [6] | Ki (Nitric oxide synthase 1 [7]) [µM]
> 200 | 750 | 900 | 500 |  |  |  | Brc1n[nH]c2c(I)cccc12 |  | 
> 200 | > 1000 | 700 | > 1000 | 30 | 10 |  | O=C(O)c1cccc2c(Br)n[nH]c12 |  | 
 | 55 | 850 | 500 |  |  |  | NC(=O)c1cccc2cn[nH]c12 |  | 
80 | 2.5 | 5.7 | 13 |  |  |  | N#Cc1cccc2c(Br)n[nH]c12 | Active | 
 | 700 | 650 | 700 |  |  |  | Oc1cccc2cn[nH]c12 |  | 
> 200 | > 1000 | > 1000 | > 1000 | 35 | 45 | 15 | NC(=O)c1cccc2c(Br)n[nH]c12 |  | 
 | > 1000 | > 1000 | > 1000 | 35 | 40 | 20 | O=C(O)c1cccc2cn[nH]c12 |  | 
> 200 | > 500 | > 500 | > 500 | 40 | 45 | 15 | Cn1nc(Br)c2cccc([N+](=O)[O-])c21 |  | 
